The record followed here is the RNAGym collection of RNA variant scans (doi:10.1126/science.aae0568).

Fewer inactive variants are shown than the library holds.

First the molecules themselves.
B1: tRNA (parent)
chain: GUUCCGUUGGCGUAAUGGUAACGCGUCUCCCUCCUAAGGAGAAGACUGCGGGUUCGAGUCCCGUACGGAACG

The variants in this series derive from B1. Kind of series: yeast fitness relative to wild type (ratio to wild type); higher = fitter; tRNA-Arg(CCU), competitive growth, 37 C, YPD. The gist of the method: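 Gene amplicons from the start population and from each of six end populations were read by 100-nucleotide paired-end sequencing. Those end populations came from pooled Saccharomyces cerevisiae strains carrying tRNA-Arg(CCU) gene variants at the native locus, competed in YPD at 37°C for 24 hours. Fitness relative to wild type was worked out from changes in genotype frequencies. Genotypes needed ≥ 100 starting reads, and estimates < 0.5 were set to 0.5.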
For GUUCCGUUAGCGUAACGGUAACGCGUCGCCCUCCUAAGGAGAAGACUGCGGGUUCGAGACCCGUACGGAACG [G9A U16C U28G U59A], the yeast fitness was not above 0.5. With GUUCCGUUCGCGUGAUGGUAACGCGUCUCCCUCCUAAGGAGAAGACUGCGGGUUCGAGUCCCGUACGGAGCG [G9C A14G A70G], the yeast fitness came to 0.746.

As to GUUCCGUUAGCGUAAUGGUAACGCGUCUCCCCGCUAGGGAGAAGACUGCGGAUUUGAGUCCCGUACGGAACG [G9A U32C C33G A37G G52A C55U], the yeast fitness was found to be 0.558. The figure for GUUCCGUUAGCGUAAUGGUAACGCGUCUCCCUCCUAAGGAGAAGACUGCGGGUUCGAGCCCCGUACGGUACG [G9A U59C A69U] is 0.776.

GUUCCGUUAGCGUAAUGGUAACGCGUCUCCCUCCUAAGGAGAAGACUGCGGGUCCGAGUCGCGUACGGAACG [G9A U54C C61G]: the yeast fitness came to 0.565. The figure for GUUCCGUUCGCGUGAUGGUAACGCGUCUCCCUCCUAAGGAGAAGACUGCGGGUUCGAGUCCCGUACAGAACG [G9C A14G G67A] is not above 0.5.

For GUUCCGUUAGCGUAAUGGAAACGCGUCUCCCUCCUAAGGAGAAGACUGCGGGUUCGAGUCCCGUCCGGAACG [G9A U19A A65C], the yeast fitness was 0.746.

As to GUUCCGUUAGCGUAAUGGUAACGCGUCCCCCUCCUAAGGAGAAGACUGCGGGUUGGAGUCCGGUACGGAACG [G9A U28C C55G C62G], the yeast fitness is not above 0.5. As for GUUCCGUUAGCGUAAUGGAAACGCGUCUCCCUCCUAAGGAGAGGACUGCGGGUUCGAGUCCCGUACGGCACG [G9A U19A A43G A69C], the figure is 0.541; as for GUUCCGUUAGCGUAAUGGUAACGCGUCUCCCUCCUAAGGAGAAGACUGCGGGUUCGAGUCCCGAACGGAACG [G9A U64A], 0.811. The figure for GUUCCGUUAGCGUAAUGGUAACGCGUCUCCCUCCUAAGGAGAAGACUGCGGGUUCGAGUCCCGCACGGAACG [G9A U64C] is 0.985; for GUUCCGUUAGCGUAAUGGUAACGCGUCUCCCUCCUAAGGAGAAGACUGCGGGCUCGAGUCCCGUACGGAACG [G9A U53C] it is 0.77; for GUUCCGUUAGCGUAAUGGAAACGCGUCUCCCUCCUAAGGAGAAGACUGGGGGUUCGAGCCCCGUACGGAACG [G9A U19A C49G U59C] it is not above 0.5. As for GUUCCGUUAGCGUAAUGGCAACGCGUCUCCCUUCUAAGGUGAAGACUGCGGGUUCGAGACCCGUACGGAACG [G9A U19C C33U A40U U59A], the figure is not above 0.5; as for GUUCCGUUCGCGUGAUGGUAACGCGUCUCCCUCCUAAGGAGAAGACUGGGGGUUCGAGUCCCGUACGGAACG [G9C A14G C49G], not above 0.5. As to GUUCCGUUAGCGUAAUGGUAACGCGUCUCCCUCCUAAGGAGAAGACUGCGGGUACGAGUCCCGUACGGCACG [G9A U54A A69C], the yeast fitness was determined as 0.746. For the variant GUUCCGUUAGCGUAAUGGUAACGCGGCUCCCUCCUAAGGAGAAGACUGCGGGUUCGAGUCCCGUACGGAACG [G9A U26G], the yeast fitness was 0.967. For the variant GUUCCGUUAGCGUAAUGGUAACGCGUCCCCCUCCUAAGGAGAAGACUGCGGGUUCGAGUCCCGUACGGAGCG [G9A U28C A70G], the yeast fitness amounted to 0.673.

With GUUCCGUUAGCGUAAUGGUAACGCGUCUCCCCCCUAAGGAGAGGACUGCGGAUUCGAGUCGCGUACGGAACG [G9A U32C A43G G52A C61G], the yeast fitness turned out to be 0.63.

Consider GUUCCGUUCGCGUGAUGGUAACGCGUCUCCCUCCUAAGGAGAAGACCGCGGGUUCGAGUCCCGUACGGAACG [G9C A14G U47C], for which the yeast fitness was not above 0.5. As for GUUCCGUUAGCGUAAUGGUAACGCGUCACCCUCCUAAGGAGAAGACUGCGGGUUCGAGUGCCGUACGGAACG [G9A U28A C60G], the figure is not above 0.5.

For GUUCCGUUCGCGUCAUGGUAAGGCGUCUCCCUCCUAAGGAGAAGACUGCGGAAUCGAGUCCCGUACGGAACG [G9C A14C C22G G52A U53A], the yeast fitness stood at 0.503.

As to GUUCCGUUAGCGUAAUGGUAACGCGUCUCCCACCUAAGGAGAAGACUCCGGGUUCGAGUCCCGUACGGAACG [G9A U32A G48C], the yeast fitness amounted to 0.531. As for GUUCCGUUAGCGUAAUGGUAACGCGACCCCCUCCUAAGGAGAAGACUGCGGGUUUGAACCCCGUACGGAACG [G9A U26A U28C C55U G58A U59C], the figure is 0.555. As for GUUCCGUUAGCGUAAUGGUAACGCGUCUCCCGCCUAAGGAGAAGACUGGGGGUUAGAGUCCCGUACGGAACG [G9A U32G C49G C55A], the figure is not above 0.5; as for GUUCCGUUCGCGUCAUGAUAACGCGUCUCCCUCCUAAGGAGAACACUGCGGGUUCGCGUCCCGUACGGAACG [G9C A14C G18A G44C A57C], not above 0.5. The figure for GUUCCGUUAGCGUAAUGGUAACGCGUCACCCUCCUAAGGAGAAGACUGCGGGUUCGAGUCCCGUUCGGAACG [G9A U28A A65U] is not above 0.5; for GUUCCGUUAGCGUAAUGGUAACGCGGCUCCCUCCUAAGGAGAAGAUUGCGGGUUCGAGUCCCGUACGGAACG [G9A U26G C46U] it is 0.726. Regarding GUUCCGUUAGCGUAAUGGUAACGCGUCCCUCUCCUAAGGAGAAGACUGCGGGUUCGAGUCCCGUACGGUACG [G9A U28C C30U A69U], the yeast fitness was not above 0.5. Take GUUCCGUUAGCGUAAUGGCAACCCGUCUCCCUCCUAAGGAGAAGACUGUGGGUUCGAGUCCCGUACGGAACG [G9A U19C G23C C49U]: the yeast fitness was not above 0.5.

Take GUUCCGUUAGCGUAAUGGUAACGCGUCCCCCUCCUAAGGAGAAGACUGAGGGUUCGAGUCCCGUACGGAACG [G9A U28C C49A]: the yeast fitness was not above 0.5. For GUUCCGUUAGCGUAAUGGUAACGCGUCUCCCCCCUAAGGAGAAGACUGCGGGUUCGAGUCCCGUACGGAACG [G9A U32C], the yeast fitness was found to be 0.943. As for GUUCCGUUAGCGUAAUGGUAACGCGUCUCCCUCCUAAGGAGAAGACUGCGGGUCCAAGUCCCGUACGGAACG [G9A U54C G56A], the figure is 0.661. As for GUUCCGUUAGCGUAAUGGUAACGCGACUCCCUCCUAAGGAGAUGACUGCGGGUUCGAGUCCCGUACGGAACG [G9A U26A A43U], the figure is 0.616; as for GUUCCGUUAGCGUAAUGGGAACGCGUCUCCCUCCUAAGGAGAAGACUGCGGGUUCGAGUCCCGUACGGAACG [G9A U19G], 0.848; as for GUUCCGUUAGCGUAAUGGAAACGCGUCUCCCUCCUAAGGAGAAGACUGCGGGUUCGAGUCCCGUACGGAACG [G9A U19A], 1.04. Regarding GUUCCGUUAGCGUAAUGGCAACGCGUCUCCCUCCUAAGGAGAAGACUGCGGGUUCGAGUCCCGUACGGAACG [G9A U19C], the yeast fitness came out at 0.983. For the variant GUUCCGUUAGCGUAAUGGUAACGCGUCUCCCUCCUAAGGAGAAGACUGCGGGUUCGAGACCCGUAAGGAACG [G9A U59A C66A], the yeast fitness amounted to 0.55.
